Screening results from PubChem.
CHOP inh: inhibitors of CHOP promoter induction, primary screen, cell-based, unfolded protein response, luciferase reporter; CHO-K1 CHOP-promoter luciferase, tunicamycin-induced, 15-18 h; 220,000 compounds, 3.8% hits; inhibition, % at 10 µM;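 active means compounds that reduced the stress-induced luciferase reporter signal by more than about 70% of percent inhibition, limit read from the data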
PKD1 kinase inh: inhibitors of human PKD1 kinase, biochemical, fluorescence polarization | AID 797, 2007 | Serine/threonine-protein kinase D1 (Homo sapiens), Q15139 | inhibition, % (test concentration not listed) | 200,000 compounds, 0.056% hits | PKD1 kinase fluorescence polarization assay
Rad51 HR inh: human RAD51 strand exchange inhibitors, primary screen, biochemical, fluorescence. AID 1385, 2008. 200,000 compounds, 0.085% hits. DNA repair protein RAD51 homolog 1 (Homo sapiens), Q06609. hRad51 DNA strand exchange, fluorescence dequenching. inhibition, % at 10 µM;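 active means inhibition above 40% at the single screening dose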
Target sequence (Q06609 whole entry, looked up): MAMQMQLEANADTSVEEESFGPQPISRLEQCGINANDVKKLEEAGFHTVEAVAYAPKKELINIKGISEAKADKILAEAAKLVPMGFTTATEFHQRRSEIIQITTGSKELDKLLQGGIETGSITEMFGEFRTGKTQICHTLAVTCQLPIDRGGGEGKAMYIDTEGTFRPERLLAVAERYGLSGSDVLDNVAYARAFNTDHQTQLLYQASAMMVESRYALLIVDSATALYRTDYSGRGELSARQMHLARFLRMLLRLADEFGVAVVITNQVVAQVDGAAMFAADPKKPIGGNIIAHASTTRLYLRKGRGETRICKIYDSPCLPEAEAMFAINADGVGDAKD
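material = hRad51 filaments on single-stranded DNA | timing = filaments 15 min 37 °C, then compound 30 min | signal = FRET fluorescence dequenching, excitation 485 nm, emission 520 nm | benchmarks = control wells and blank wells on each plate | evaluation = percent inhibition relative to plate controls and blanks | compound = 10 µM final, single point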
Wee1 degr inh: Wee1 degradation inhibitors, primary screen, cell-based, HeLa, Wee1K328M-luciferase, luminescence | Wee1-like protein kinase (Homo sapiens), P30291 | HeLa Luc-Wee1K328M stability; 100% = proteasome inhibitor MG132 effect | reporter increase, % at 5 µM | 220,000 compounds, 1.2% hits;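 active means activation above the mean of all tested compounds plus 3 SD, set per screening run, cut at about 8.8% in these data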;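 further: cells exposed to compound for 20 h before luminescence read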
Arbovirus inh: antivirals against arbovirus infection, primary screen, cell-based, full library, 10K replicate subset; arbovirus infection cell-based antiviral screen; inhibition, % at 10 µM; 200,000 compounds, 0.37% hits; AID 1251, 2008; in the data active means inhibition above about 30%
Lmaj promast: Leishmania major promastigote growth inhibition, primary screen | Leishmania major promastigotes, resazurin fluorescence viability | inhibition, % at 10 µM | 200,000 compounds, 9% hits | AID 1063, 2008;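 further: promastigotes grown with compound for 44 hours at 28 °C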
Wee1 degr conf: Wee1 degradation inhibitors, confirmation, cell-based, HeLa, Wee1K328M-luciferase, luminescence, triplicate | shares compounds with Wee1 degr inh | HeLa Luc-Wee1K328M degradation; vehicle 0%, proteasome-blocked wells 100% | activation, % at 5 µM | 1,100 compounds, 4% hits | AID 1410, 2008; in the data active means activation above about 8.9%
Numbers stand for hits. Compounds with a hit are over-represented: about 12% of the library has one in this group of screens. Unless noted, no stated cut-off is given here; in the data, active means inhibition above about 50%; inactive means the rest.

How did Cc1nc(NCCc2ccccc2)c(C#N)c(C)c1[N+](=O)[O-] do in these assays?
CHOP inh: inactive; PKD1 kinase inh: inactive; Rad51 HR inh: inactive; Wee1 degr inh: inactive; Arbovirus inh: inactive; Lmaj promast: inactive

Results for COc1ccccc1/C=C/C(=O)Nc1ccc2c(c1)CCC2 ?
CHOP inh: inactive; PKD1 kinase inh: inactive; Rad51 HR inh: inactive; Wee1 degr inh: 11; Arbovirus inh: inactive; Lmaj promast: inactive; Wee1 degr conf: inactive

How did O=C(N/N=C/c1ccc(Cl)cc1)c1cc2c(s1)-c1ccccc1CC2 do in these assays?
CHOP inh: inactive; PKD1 kinase inh: inactive; Rad51 HR inh: inactive; Wee1 degr inh: 26.3; Arbovirus inh: inactive; Lmaj promast: inactive; Wee1 degr conf: inactive

What do the screens show for `O=C(O)c1ccc(CSc2nnc(-c3ccncc3)n2-c2ccc(Cl)cc2)cc1`?
CHOP inh: inactive; PKD1 kinase inh: inactive; Wee1 degr inh: inactive; Arbovirus inh: inactive; Lmaj promast: inactive

What do the screens show for `O=C(O)CCC(=O)N1N=C(c2ccccc2)CC1c1ccc2nccnc2c1` (stereo unspecified)?
CHOP inh: inactive; PKD1 kinase inh: inactive; Rad51 HR inh: inactive; Wee1 degr inh: 13; Arbovirus inh: inactive; Lmaj promast: inactive; Wee1 degr conf: inactive

What do the screens show for `CCc1[nH]nc2c1C1(CCN(C(=O)OCc3ccccc3)CC1)C(C#N)=C(N)O2`?
CHOP inh: inactive; PKD1 kinase inh: inactive; Rad51 HR inh: inactive; Wee1 degr inh: 16.2; Arbovirus inh: inactive; Lmaj promast: inactive; Wee1 degr conf: inactive

What do the screens show for `O=C(c1ccc(F)cc1)n1ccc(-c2cnc(-c3ccccc3)s2)n1`?
CHOP inh: inactive; PKD1 kinase inh: inactive; Rad51 HR inh: inactive; Wee1 degr inh: 14.6; Arbovirus inh: inactive; Lmaj promast: inactive; Wee1 degr conf: inactive

How did Oc1c(CN2CCOCC2)ccc2ccccc12 do in these assays?
CHOP inh: inactive; PKD1 kinase inh: inactive; Rad51 HR inh: inactive; Wee1 degr inh: 11.1; Arbovirus inh: inactive; Lmaj promast: inactive; Wee1 degr conf: inactive

Results for O=C(O)c1ccccc1Nc1cccc(OCc2ccc3ccccc3n2)c1 ?
CHOP inh: inactive

How did COC(=O)CCC(=O)Nc1cc(S(=O)(=O)Nc2ccc(Cl)cc2)ccc1N1CCOCC1 do in these assays?
CHOP inh: inactive; PKD1 kinase inh: inactive; Rad51 HR inh: inactive; Wee1 degr inh: inactive; Arbovirus inh: inactive; Lmaj promast: inactive

What do the screens show for `CC(=O)Nc1ccc(NC(=O)Cn2cc3c(n2)CCC(C)C3)cc1` (stereo unspecified)?
CHOP inh: inactive; PKD1 kinase inh: inactive; Rad51 HR inh: inactive; Wee1 degr inh: inactive; Arbovirus inh: inactive; Lmaj promast: inactive

How did CC/C(=N\NC(=O)CCC(=O)NCc1ccccc1)c1ccc(O)cc1 do in these assays?
CHOP inh: inactive; PKD1 kinase inh: inactive; Rad51 HR inh: inactive; Wee1 degr inh: inactive; Arbovirus inh: inactive; Lmaj promast: inactive

What do the screens show for `O=C(NCc1csc(-c2ccccc2)n1)c1cc(F)cc2c1OCOC2`?
CHOP inh: inactive; Wee1 degr inh: 15.0; Wee1 degr conf: inactive

Results for O=C(c1ccc(Br)o1)N1CCN(c2ccc3nnc(-c4ccccc4)n3n2)CC1 ?
CHOP inh: inactive; PKD1 kinase inh: inactive; Rad51 HR inh: inactive; Wee1 degr inh: 14.1; Arbovirus inh: inactive; Lmaj promast: inactive; Wee1 degr conf: inactive

What do the screens show for `Cc1ccc(S(=O)(=O)N2CCCC(C(=O)Nc3ccc(C(=O)O)cc3)C2)cc1Cl` (stereo unspecified)?
CHOP inh: inactive; PKD1 kinase inh: inactive; Rad51 HR inh: inactive; Wee1 degr inh: inactive; Arbovirus inh: inactive; Lmaj promast: inactive

Results for CC(=O)c1cc2c(C)c(C(=O)c3ccccc3)oc2cc1O ?
CHOP inh: 83; PKD1 kinase inh: inactive; Rad51 HR inh: inactive; Wee1 degr inh: 12; Arbovirus inh: inactive; Lmaj promast: inactive; Wee1 degr conf: inactive

How did CN(C(=O)CC(=O)Nc1ccc(Cl)c(Cl)c1)c1ccccc1 do in these assays?
CHOP inh: inactive; PKD1 kinase inh: inactive; Rad51 HR inh: inactive; Wee1 degr inh: inactive; Arbovirus inh: inactive; Lmaj promast: inactive
